Inconclusive results are not listed. The source made the active and inactive calls.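 The calls were made as follows: active = fitted curve crosses 10% of positive-control caspase signal within tested doses in every repeat test; inconclusive = repeat tests disagree, or any test inconclusive; inactive = the rest.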
System: not listed separately
Test: non-primed MEF caspase induction – cell-based, wild-type MEF, CaspaseGlo luminescence, dry powder, set 3, counter-screen for A1 inhibitor project, dose response (AID 504405)
Settings: wild-type MEF caspase activation, CaspaseGlo luminescence, 3 h; at 35 µM (top of the series)
Method in brief: (§1)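 Material: unprimed wild-type MEF cells; Amount: 2500 cells per well; Medium: RPMI-1640 plus 10% FBS; Dosing: compound added by pin transfer; Detection: luminescence with CaspaseGlo caspase reagent; Measure: caspase activation as toxicity flag; Times: 3 h compound at 37 °C, 1 h detection at room temperature.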

Structure (SMILES) | caspase activation
COCCn1c(=O)c([N+](=O)[O-])c(Cl)c2ccccc21 | -0.545% (inactive)
COc1nc2ccccc2c(Sc2ccc(C)cc2)c1[N+](=O)[O-] | 0.723% (inactive)
Cn1c(=O)c([N+](=O)[O-])c(S(C)(=O)=O)c2ccccc21 | -0.856% (inactive)
CCn1c(=O)c(Sc2ccc(C)cc2)c(Sc2ccc(C)cc2)c2ccccc21 | 0.52% (inactive)
O=C(COc1ccc(Cl)cc1Cl)NNc1nc(N2CCOCC2)nc(N2CCOCC2)n1 | -0.598% (inactive)
O=c1[nH]c2ccccc2c(O)c1[N+](=O)[O-] | 0.522% (inactive)
Cc1ccc(Sc2c([N+](=O)[O-])c(=O)n(C)c3ccccc23)cc1 | 5.89% (inactive)
C/C(=N\Nc1nc(N2CCCCC2)nc(N2CCCCC2)n1)c1ccc(F)cc1 | 0.38% (inactive)
Cc1ccc(S(=O)(=O)c2c([N+](=O)[O-])c(=O)n(C)c3ccccc23)cc1 | -0.89% (inactive)
CCn1c(=O)c([N+](=O)[O-])c(Sc2ccc(C)cc2)c2ccccc21 | 0.226% (inactive)
Cn1c(=O)c(Sc2ccccn2)c(Sc2ccccn2)c2ccccc21 | 0.793% (inactive)
COc1ccc(CCNc2nc(N3CCOCC3)nc(N3CCOCC3)n2)cc1OC | 0.145% (inactive)
COc1ccc(N2CCN(c3nc(NCCc4ccc(OC)c(OC)c4)nc(N4CCOCC4)n3)CC2)cc1 | 0.165% (inactive)
Cc1ccc(Sc2c(Sc3ccc(C)cc3)c3ccccc3n(Cc3ccccc3)c2=O)cc1 | 0.126% (inactive)
COc1nc2ccccc2c(Cl)c1[N+](=O)[O-] | 6.45% (inactive)
COc1ccc(CCNc2nc(N3CCCC3)nc(N3CCCC3)n2)cc1OC | -0.327% (inactive)
Cc1ccc(Sc2c(Sc3ccc(C)cc3)c3ccccc3n(C)c2=O)cc1 | 0.922% (inactive)
COCCn1c(=O)c(Sc2ccc(C)cc2)c(Sc2ccc(C)cc2)c2ccccc21 | 0.603% (inactive)
COc1c([N+](=O)[O-])c(=O)n(C)c2ccccc12 | 0.426% (inactive)

System: wild-type MEF caspase activation, CaspaseGlo luminescence, 3 h
Test: as above
Settings: not given
Method in brief: as §1

Structure (SMILES) | AC10 [µM]
O=c1c([N+](=O)[O-])c(Cl)c2ccccc2n1Cc1ccccc1 | 11.8

Reference: PubChem BioAssay AID504405 (Broad Institute, 2011)
